{
  "source": "ChEMBL document CHEMBL1138273",
  "about": "“Design, synthesis, and characterization of new iron chelators with anti-proliferative activity: structure-activity relationships of novel thiohydrazone analogues” (J Med Chem, 2007)",
  "key": {"SK-N-MC [1]": {"tested_on": "SK-N-MC", "test": "Antiproliferative activity against human SK-N-MC cells by MTT assay", "assay_type": "functional, cell-based", "how_it_was_run": "(§1)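 MTT colour formation, shown to be directly proportional to viable cell number counted by Trypan blue, was used to read growth of SK-N-MC neuroepithelioma or mortal MRC-5 fibroblast cells. IC50 values are given as mean ± SD of 3 experiments.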"}, "MRC5": {"tested_on": "MRC5", "test": "Antiproliferative activity against human MRC5 cells by MTT assay", "assay_type": "cell-based", "how_it_was_run": "as §1"}, "SK-N-MC [2]": {"tested_on": "SK-N-MC", "test": "Inhibition of cellular iron uptake from 59Fe]transferrin in human SK-N-MC cells at 50 uM relative to control", "assay_type": "functional", "details": "values are per cent of control", "how_it_was_run": "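Cells were co-incubated for 3 h at 37 °C with 59Fe-transferrin (0.75 µM) plus chelator (50 µM), then washed four times in ice-cold PBS. Pronase (1 mg/mL, 30 min, 4 °C) stripped membrane-bound 59Fe, and the Pronase-insensitive fraction was counted as internalized. Values are % of control, mean ± SD of 3 experiments with 3 determinations each.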"}, "SK-N-MC [3]": {"tested_on": "SK-N-MC", "test": "Effect on iron efflux in human SK-N-MC cells assessed as cellular iron release", "assay_type": "functional", "design": "concentration or dose not given beside the values", "how_it_was_run": "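SK-N-MC cells were prelabeled with 59Fe-transferrin (0.75 µM) for 3 h at 37 °C, washed four times with ice-cold PBS, then incubated with chelator (50 µM). Overlying medium was separated from cells, and released versus retained 59Fe was gamma-counted in supernatant and cell pellet. Mean ± SD of 3 experiments, 3 determinations each.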"}},
  "data": [
    {"smiles": "O=C(N/N=C(/c1ccccc1)c1ccccn1)c1ccccc1", "values": [
      {"measurement": "IC50", "setting": "SK-N-MC [1]", "value": 1470, "unit": "nM"}
    ]},
    {"smiles": "S=C(N/N=C(/c1ccccc1)c1ccccn1)c1ccccc1", "values": [
      {"measurement": "IC50", "setting": "MRC5", "value": 530, "unit": "nM"},
      {"measurement": "IC50", "setting": "SK-N-MC [1]", "value": 11, "unit": "nM"}
    ]},
    {"smiles": "O=C(NN=C(c1ccccn1)c1ccccn1)c1ccccc1", "values": [
      {"measurement": "IC50", "setting": "SK-N-MC [1]", "value": 1240, "unit": "nM"}
    ]},
    {"smiles": "S=C(NN=C(c1ccccn1)c1ccccn1)c1ccccc1", "values": [
      {"measurement": "response, % of control at 50 µM", "setting": "SK-N-MC [2]", "value": 20, "unit": "%"},
      {"measurement": "Activity", "setting": "SK-N-MC [3]", "value": 37, "unit": "%"},
      {"measurement": "IC50", "setting": "MRC5", "value": 750, "unit": "nM"},
      {"measurement": "IC50", "setting": "SK-N-MC [1]", "value": 12, "unit": "nM"}
    ]},
    {"smiles": "CN(C)C(=S)NN=C(c1ccccn1)c1ccccn1", "values": [
      {"measurement": "Activity", "setting": "SK-N-MC [3]", "value": 44, "unit": "%"},
      {"measurement": "IC50", "setting": "SK-N-MC [1]", "value": 2, "unit": "nM"}
    ]},
    {"smiles": "O=C(N/N=C/c1c(O)ccc2ccccc12)c1ccncc1", "values": [
      {"measurement": "Activity", "setting": "SK-N-MC [3]", "value": 44, "unit": "%"},
      {"measurement": "IC50", "setting": "SK-N-MC [1]", "value": 590, "unit": "nM"}
    ]},
    {"smiles": "O=C(N/N=C/c1c(O)ccc2ccccc12)c1ccccc1", "values": [
      {"measurement": "IC50", "setting": "SK-N-MC [1]", "value": 990, "unit": "nM"}
    ]},
    {"smiles": "Oc1ccc2ccccc2c1/C=N/NC(=S)c1ccccc1", "values": [
      {"measurement": "response, % of control at 50 µM", "setting": "SK-N-MC [2]", "value": 20, "unit": "%"},
      {"measurement": "Activity", "setting": "SK-N-MC [3]", "value": 37, "unit": "%"},
      {"measurement": "IC50", "setting": "MRC5", "value": 3890, "unit": "nM"},
      {"measurement": "IC50", "setting": "SK-N-MC [1]", "value": 2530, "unit": "nM"}
    ]},
    {"smiles": "CC(=O)N(O)CCCCCNC(=O)CCC(=O)N(O)CCCCCNC(=O)CCC(=O)N(O)CCCCCN", "note": "[DEFEROXAMINE]", "values": [
      {"measurement": "Activity", "setting": "SK-N-MC [3]", "value": 17, "unit": "%"},
      {"measurement": "IC50", "setting": "SK-N-MC [1]", "value": 14200, "unit": "nM"}
    ]},
    {"smiles": "Cc1ncc(CO)c(/C=N/NC(=O)c2ccccc2)c1O", "note": "[PYRIDOXAL BENZOYL HYDRAZONE]", "values": [
      {"measurement": "IC50", "setting": "SK-N-MC [1]", "value": 31800, "unit": "nM"}
    ]},
    {"smiles": "Cc1ncc(CO)c(/C=N/NC(=O)c2ccncc2)c1O", "note": "[PYRIDOXAL ISONICOTINOYL HYDRAZONE]", "values": [
      {"measurement": "Activity", "setting": "SK-N-MC [3]", "value": 44, "unit": "%"}
    ]},
    {"smiles": "Cc1ncc(CO)c(/C=N/NC(=S)c2ccccc2)c1O", "note": "[PYRIDOXAL THIOBENZOYL HYDRAZONE]", "values": [
      {"measurement": "IC50", "setting": "MRC5", "value": "> 80000", "unit": "nM"},
      {"measurement": "IC50", "setting": "SK-N-MC [1]", "value": 58200, "unit": "nM"}
    ]},
    {"smiles": "O=C(N/N=C/c1ccccc1O)c1ccccc1", "note": "[SALICYLALDEHYDE BENZOYL HYDRAZONE]", "values": [
      {"measurement": "IC50", "setting": "SK-N-MC [1]", "value": 3230, "unit": "nM"}
    ]},
    {"smiles": "Oc1ccccc1/C=N/NC(=S)c1ccccc1", "note": "[SALICYLALDEHYDE THIOBENZOYL HYDRAZONE]", "values": [
      {"measurement": "response, % of control at 50 µM", "setting": "SK-N-MC [2]", "value": 20, "unit": "%"},
      {"measurement": "Activity", "setting": "SK-N-MC [3]", "value": 37, "unit": "%"},
      {"measurement": "IC50", "setting": "MRC5", "value": 57000, "unit": "nM"},
      {"measurement": "IC50", "setting": "SK-N-MC [1]", "value": 24500, "unit": "nM"}
    ]},
    {"smiles": "NC(=S)N/N=C/c1ncccc1N", "note": "[TRIAPINE]", "values": [
      {"measurement": "IC50", "setting": "SK-N-MC [1]", "value": 540, "unit": "nM"}
    ]}
  ]
}
